Measured values from different studies.
Each line is one published result; the experiments were not run side by side.
Target: Dual specificity protein kinase CLK1 (CLK1, Homo sapiens, UniProt P49759)
Technique: competition with immobilised ligand

SMILES	read-out	concentration	remaining binding [%]
O=C(Nc1c[nH]nc1C(=O)NC1CCNCC1)c1cc(F)cc(F)c1	binding	1 µM	100
CNC(=O)[C@@H]1CC[C@@H](n2c(-c3ccc4cnccc4c3)nc3ccc(C(=O)NCc4cccc(C(N)=O)c4)cc32)C1	binding	1 µM	98
Cc1cc(C)c(-n2ccn3nc(-c4cccnc4)cc23)cc1NC(=O)c1cc(C#N)cc(S(F)(F)(F)(F)F)c1	cell-free assay	0.1 µM	96.2
O=C(c1ccc(Nc2ncc(Cl)c(-c3ccc(Cl)s3)n2)cc1)N1CCC(N2CCCC2)CC1	binding	1 µM	3.9
CNC(=O)c1ccccc1Nc1cc(Nc2ccc(N3CCOCC3)cc2OC)ncc1C(F)(F)F	binding	1 µM	< 10
CN([C@@H]1CCc2c(CC(=O)O)c3cc(S(C)(=O)=O)ccc3n2C1)S(=O)(=O)c1ccc(F)cc1	cell-free assay	1 µM	100
Nc1ncc2c(n1)-c1c([nH]c3ccc(C#CC4CC4)cc13)CCCC2	binding	1 µM	100
O=C(NCCCN1CCOCC1)c1ccc(Nc2ncc(Cl)c(-c3ccc(Cl)s3)n2)cc1	binding	1 µM	3.6
CN(CCCC(F)(F)F)c1nccc(-c2cnn3ncccc23)n1	binding	1 µM	43
Cc1cnc(Nc2ccc(C(=O)N3CCC(N4CCCC4)CC3)cc2)nc1-c1cc2ccccc2s1	binding	1 µM	8.3
COc1cc(-c2cn(C3CCc4c(F)cccc4N(CC(F)(F)F)C3=O)nn2)ccc1-n1cnc(C)c1 (centres unmarked)	cell-free assay	1 µM	77
C=CC(=O)N1CCC(C(=O)NCC(=O)N2CCN(c3nc(-c4cnc(N)nc4C(F)F)nc(N4CCOCC4)n3)CC2)CC1	binding	1 µM	93
COc1cc(-c2cn(C3CCc4ccccc4N(CC(F)(F)F)C3=O)nn2)ccc1-n1ccc(C)n1 (centres unmarked)	cell-free assay	1 µM	87
FC(F)(F)Oc1cccc(-c2cnc3ccc(-c4ccncc4)nn23)c1	cell-free assay	5 µM	0.7
